In brackets after ≈: the same amount, converted by molar mass.
Columns and labels:
Type in all cases: functional
Bacillus anthracis [1] = assay: Antibacterial activity against Bacillus anthracis Sterne assessed as growth inhibition at 10 uM measured every 2 mins for 16 to 20 hrs by spectramax 96-well plate reader analysis; settings: read-out: GI
Bacillus anthracis [2] = assay: Antibacterial activity against Bacillus anthracis Sterne assessed as growth inhibition at 30 uM measured every 2 mins for 16 to 20 hrs by spectramax 96-well plate reader analysis; settings: read-out: GI
Staphylococcus aureus [3] = assay: Antibacterial activity against methicillin-resistant Staphylococcus aureus assessed as growth inhibition at 3 uM measured every 2 mins for 16 to 20 hrs by spectramax 96-well plate reader analysis; settings: read-out: GI
Staphylococcus aureus [4] = assay: Antibacterial activity against methicillin-resistant Staphylococcus aureus assessed as growth inhibition at 30 uM measured every 2 mins for 16 to 20 hrs by spectramax 96-well plate reader analysis; settings: read-out: GI
Staphylococcus aureus [5] = assay: Antibacterial activity against methicillin-resistant Staphylococcus aureus assessed as growth inhibition at 10 uM measured every 2 mins for 16 to 20 hrs by spectramax 96-well plate reader analysis; settings: read-out: GI
Bacillus anthracis [6] = assay: Antibacterial activity against Bacillus anthracis Sterne assessed as growth inhibition at 3 uM measured every 2 mins for 16 to 20 hrs by spectramax 96-well plate reader analysis; settings: read-out: GI
Bacillus subtilis = assay: Antibacterial activity against Bacillus subtilis 19659 assessed as growth inhibition measured for 3 days by broth microdilution method
In short: (§1)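 MIC by broth microdilution against a panel of Gram-positive and Gram-negative strains (ATCC-type numbers where given). Run in triplicate on three different days.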

Staphylococcus aureus [7] = assay: Antibacterial activity against Staphylococcus aureus 13709 assessed as growth inhibition measured for 3 days by broth microdilution method; in short: as §1
[8] = Bacillus subtilis, 19659, 72 h, read-out: MIC
[9] = Staphylococcus aureus, 13709, 72 h, read-out: MIC

Row | Compound | inhibition of growth at 10 µM (Bacillus anthracis [1]) | inhibition of growth at 30 µM (Bacillus anthracis [2]) | inhibition of growth at 3 µM (Staphylococcus aureus [3]) | inhibition of growth at 30 µM (Staphylococcus aureus [4]) | inhibition of growth at 10 µM (Staphylococcus aureus [5]) | inhibition of growth at 3 µM (Bacillus anthracis [6]) | MIC (Bacillus subtilis; [8]) | MIC (Staphylococcus aureus [7]; [9]) | MIC (Bacillus subtilis) | MIC (Staphylococcus aureus [7])
1 | O=C(O)C(Cc1ccccc1)N1C(=O)/C(=C\c2ccc(-c3cccc(Cl)c3)o2)NC1=S (stereo not given) | 0% | 90% | 0% | 10% | 0% | 10% | – | – | – | –
2 | O=C(O)C(Cc1ccccc1)N1C(=O)/C(=C\c2ccc(-c3ccc(Br)cc3)o2)NC1=S (stereo not given) | 100% | 100% | 10% | 90% | 90% | 70% | – | – | – | –
3 | O=C(O)C(Cc1ccccc1)N1C(=O)/C(=C\c2ccc(-c3ccc(I)cc3)o2)NC1=S (stereo not given) | 100% | 100% | 0% | 90% | 90% | 50% | – | – | – | –
4 | O=C(O)C(Cc1ccccc1)N1C(=O)/C(=C\c2ccc(-c3ccc(OC(F)(F)F)cc3)o2)NC1=S (stereo not given) | 100% | 100% | 0% | 100% | 10% | 10% | – | – | – | –
5 | O=C(O)C(Cc1ccccc1)N1C(=O)/C(=C\c2ccc(-c3ccc(Cl)c(Cl)c3)s2)NC1=S (stereo not given) | 110% | 90% | 10% | 40% | 10% | 0% | – | – | – | –
6 | O=C(O)C(Cc1ccccc1)N1C(=O)/C(=C\c2ccc(-c3ccc(Cl)c(Cl)c3)o2)NC1=S (stereo not given) | 110% | 110% | 20% | 100% | 90% | 110% | – | – | – | –
7 | O=C(O)C(Cc1ccccc1)N1C(=O)/C(=C\c2ccc(-c3ccc(Br)c(Cl)c3)s2)NC1=S (stereo not given) | 10% | 90% | – | 0% | 10% | 20% | – | – | – | –
8 | O=C(O)C(Cc1ccccc1)N1C(=O)/C(=C\c2ccc(-c3ccc(Br)c(Cl)c3)o2)NC1=S (stereo not given) | 100% | 100% | 20% | 100% | 100% | 100% | – | – | – | –
9 | O=C(O)C(Cc1ccccc1)N1C(=O)/C(=C\c2ccc(-c3cc(Cl)cc(Cl)c3)o2)NC1=S (stereo not given) | 0% | 100% | 0% | 90% | 10% | 0% | – | – | – | –
10 | COc1ccc(-c2ccc(/C=C3/NC(=S)N(C(Cc4ccccc4)C(=O)O)C3=O)o2)cc1Cl (stereo not given) | 30% | 100% | 10% | 80% | 10% | 0% | – | – | – | –
11 | COc1ccc(-c2ccc(/C=C3/NC(=S)N(C(Cc4ccccc4)C(=O)O)C3=O)s2)cc1 (stereo not given) | 0% | 100% | 0% | 20% | 10% | 0% | – | – | – | –
12 | O=C(O)C(Cc1ccccc1)N1C(=O)/C(=C\c2ccc(-c3ccc(F)cc3)s2)NC1=S (stereo not given) | 10% | 100% | 20% | 50% | 20% | 0% | – | – | – | –
13 | O=C(O)C(Cc1ccccc1)N1C(=O)/C(=C\c2ccc(-c3ccc(Cl)cc3)s2)NC1=S (stereo not given) | 100% | 100% | 0% | 90% | 0% | 0% | – | – | – | –
14 | O=C(O)C(Cc1ccccc1)N1C(=O)/C(=C\c2ccc(-c3ccc(Br)cc3)s2)NC1=S (stereo not given) | 100% | 100% | 20% | 90% | 90% | 80% | – | – | – | –
15 | O=C1NC(=S)NC(=O)C1=Cc1ccc(-c2ccc(Br)c(Cl)c2)o1 | – | 96.6% | – | – | – | – | – | – | – | –
16 | O=C1Nc2ccccc2/C1=C1/SC(=S)N(C(Cc2ccccc2)C(=O)O)C1=O (stereo not given) | – | 99.7% | – | – | – | – | – | – | – | –
17 | O=C(O)[C@@H](Cc1ccccc1)N1C(=O)/C(=C/c2ccc(-c3ccc(Cl)c(Cl)c3)o2)NC1=S | – | – | – | – | – | – | 6.8 µM (≈ 3.31 µg/mL) | 6.8 µM (≈ 3.31 µg/mL) | – | –
18 | O=C(O)[C@H](Cc1ccccc1)N1C(=O)/C(=C/c2ccc(-c3ccc(Cl)c(Cl)c3)o2)NC1=S | – | – | – | – | – | – | 6.8 µM (≈ 3.31 µg/mL) | 6.8 µM (≈ 3.31 µg/mL) | – | –
19 | CCC(C(=O)O)N1C(=O)/C(=C\c2ccc(-c3ccc(Cl)c(Cl)c3)o2)NC1=S (stereo not given) | 100% | 90% | 0% | 90% | 0% | 0% | – | – | – | –
20 | NC(=O)C(Cc1ccccc1)N1C(=O)/C(=C\c2ccc(-c3ccc(Cl)c(Cl)c3)o2)NC1=S (stereo not given) | 90% | 90% | 0% | 60% | 30% | 20% | – | – | – | –
21 | CCOC(=O)C(Cc1ccccc1)N1C(=O)/C(=C\c2ccc(-c3ccc(Cl)c(Cl)c3)o2)NC1=S (stereo not given) | 50% | 0% | – | 0% | 0% | – | – | – | – | –
22 | N#CNC(=O)C(Cc1ccccc1)N1C(=O)/C(=C\c2ccc(-c3ccc(Cl)c(Cl)c3)o2)NC1=S (stereo not given) | 100% | 100% | 0% | 100% | 0% | 0% | – | – | – | –
23 | CS(=O)(=O)NC(=O)C(Cc1ccccc1)N1C(=O)/C(=C\c2ccc(-c3ccc(Cl)c(Cl)c3)o2)NC1=S (stereo not given) | 100% | 90% | 0% | 60% | 30% | 40% | – | – | – | –
24 | O=C(NS(=O)(=O)C(F)(F)F)C(Cc1ccccc1)N1C(=O)/C(=C\c2ccc(-c3ccc(Cl)c(Cl)c3)o2)NC1=S (stereo not given) | 100% | 100% | 0% | 90% | 80% | 70% | – | – | – | –
25 | CCC(C(=O)NS(C)(=O)=O)N1C(=O)/C(=C\c2ccc(-c3ccc(Cl)c(Cl)c3)o2)NC1=S (stereo not given) | 0% | 20% | 0% | 0% | 0% | 10% | – | – | – | –
26 | O=C(O)[C@@H](Cc1ccccc1)N1C(=O)/C(=C\c2ccc(-c3ccc(Cl)c(Cl)c3)o2)NC1=S | – | – | – | – | – | – | 6.8 µM (≈ 3.31 µg/mL) | 6.8 µM (≈ 3.31 µg/mL) | – | –
27 | O=C(O)[C@H](Cc1ccccc1)N1C(=O)/C(=C\c2ccc(-c3ccc(Cl)c(Cl)c3)o2)NC1=S | – | – | – | – | – | – | – | – | 6.8 µM (≈ 3.31 µg/mL) | 6.8 µM (≈ 3.31 µg/mL)
28 | O=C(O)C(Cc1ccccc1)N1C(=O)/C(=C\c2ccc(-c3ccccc3)o2)NC1=S (stereo not given) | 10% | 20% | 0% | 10% | 10% | 0% | – | – | – | –
29 | O=C(O)C(Cc1ccccc1)N1C(=O)/C(=C\c2ccc(-c3ccc(Cl)cc3)o2)NC1=S (stereo not given) | 70% | 100% | 10% | 90% | 20% | 0% | – | – | – | –
